Laboratory results as given in ChEMBL document CHEMBL4350961, “Discovery of Pyrrolo[3,2- d]pyrimidin-4-one Derivatives as a New Class of Potent and Cell-Active Inhibitors of P300/CBP-Associated Factor Bromodomain” (J Med Chem, 2019).
Calls of active or inactive are those of the source. No cut-off for these calls is given here.

Assays:
[1] = biological target: Mitogen-activated protein kinase 11 (Homo sapiens) (UniProt Q15759); test: Inhibition of recombinant full-length human SAPK2b at 10 uM using myelin basic protein as substrate measured after 40 mins in presence of [gamma33P]ATP by scintillation counting method
[2] = biological target: Histone acetyltransferase KAT2B (Homo sapiens, UniProt Q92831); test: Inhibition of biotinylated peptide binding to human GST-tagged PCAF bromodomain expressed in Escherichia coli Rosetta (DE3) measured after 15 hrs by HTRF assay
[3] = biological target: Calcium/calmodulin-dependent protein kinase kinase 1 (Homo sapiens) (UniProt Q8N5S9); test: Inhibition of recombinant full-length human CAMKk1 at 10 uM using calmodulin as substrate measured after 40 mins in presence of [gamma33P]ATP by scintillation counting method
[4] = biological target: Testis-specific serine/threonine-protein kinase 1 (Homo sapiens) (UniProt Q9BXA7); test: Inhibition of recombinant full-length human TSSK1 at 10 uM using KKKVSRSGLYRSPSMPENLNRPR as substrate measured after 120 mins in presence of [gamma33P]ATP by scintillation counting method
Chain of Testis-specific serine/threonine-protein kinase 1 (Homo sapiens) (Q9BXA7 whole entry): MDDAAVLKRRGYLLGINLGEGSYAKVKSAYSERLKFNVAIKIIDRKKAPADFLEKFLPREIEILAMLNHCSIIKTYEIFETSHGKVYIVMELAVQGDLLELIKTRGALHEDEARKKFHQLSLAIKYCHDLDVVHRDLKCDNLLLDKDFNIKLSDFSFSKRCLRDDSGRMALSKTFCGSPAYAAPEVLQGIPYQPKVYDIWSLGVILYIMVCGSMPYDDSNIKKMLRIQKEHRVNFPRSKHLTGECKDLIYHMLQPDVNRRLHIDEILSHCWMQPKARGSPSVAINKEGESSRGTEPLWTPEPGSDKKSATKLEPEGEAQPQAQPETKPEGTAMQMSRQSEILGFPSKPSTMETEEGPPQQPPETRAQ

[5] = Lipophilicity, log D of the compound at pH 7.4 by HPLC analysis; type: physicochemical; conditions: buffer
[6] = biological target: Calcium/calmodulin-dependent protein kinase type 1B (Homo sapiens) (UniProt Q6P2M8); test: Inhibition of recombinant full-length human CaMK1beta at 10 uM using calmodulin as substrate measured after 40 mins in presence of [gamma33P]ATP by scintillation counting method
[7] = biological target: CDK9/cyclin T1 (Homo sapiens) (UniProt O60563+P50750); test: Inhibition of recombinant full length human CDK9/cyclinT1 at 10 uM using KTFCGTPEYLAPEVRREPRILSEEEQEMFRDFDYIADWC as substrate measured after 40 mins in presence of [gamma33P]ATP by scintillation counting method; type: protein-complex assay
[8] = biological target: Histone acetyltransferase KAT2A (Homo sapiens, UniProt Q92830); test: Binding affinity to human partial length GCN5L2 (E726 to K837 residues) expressed in bacterial expression system at 1 uM by BROMOscan assay
How it was run: (§1)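 BROMOscan bromodomain cross-screen run by an outside service, compound at 1 µM against 32 recombinant bromodomains. Binding given as percent of control.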

[9] = biological target: Serine/threonine-protein kinase Nek1 (Homo sapiens) (UniProt Q96PY6); test: Inhibition of recombinant human NEK1 (1 to 505 residues) at 10 uM using RLGRDKYKTLRQIRQ as substrate measured after 40 mins in presence of [gamma33P]ATP by scintillation counting method
[10] = biological target: Serine/threonine-protein kinase N2 (Homo sapiens) (UniProt Q16513); test: Inhibition of human PRK2 (501 to end residues) using AKRRRLSSLRA as substrate measured after 40 mins in presence of [gamma33P]ATP by scintillation counting method
Chain of Serine/threonine-protein kinase N2 (Homo sapiens) (Q16513 whole entry, looked up): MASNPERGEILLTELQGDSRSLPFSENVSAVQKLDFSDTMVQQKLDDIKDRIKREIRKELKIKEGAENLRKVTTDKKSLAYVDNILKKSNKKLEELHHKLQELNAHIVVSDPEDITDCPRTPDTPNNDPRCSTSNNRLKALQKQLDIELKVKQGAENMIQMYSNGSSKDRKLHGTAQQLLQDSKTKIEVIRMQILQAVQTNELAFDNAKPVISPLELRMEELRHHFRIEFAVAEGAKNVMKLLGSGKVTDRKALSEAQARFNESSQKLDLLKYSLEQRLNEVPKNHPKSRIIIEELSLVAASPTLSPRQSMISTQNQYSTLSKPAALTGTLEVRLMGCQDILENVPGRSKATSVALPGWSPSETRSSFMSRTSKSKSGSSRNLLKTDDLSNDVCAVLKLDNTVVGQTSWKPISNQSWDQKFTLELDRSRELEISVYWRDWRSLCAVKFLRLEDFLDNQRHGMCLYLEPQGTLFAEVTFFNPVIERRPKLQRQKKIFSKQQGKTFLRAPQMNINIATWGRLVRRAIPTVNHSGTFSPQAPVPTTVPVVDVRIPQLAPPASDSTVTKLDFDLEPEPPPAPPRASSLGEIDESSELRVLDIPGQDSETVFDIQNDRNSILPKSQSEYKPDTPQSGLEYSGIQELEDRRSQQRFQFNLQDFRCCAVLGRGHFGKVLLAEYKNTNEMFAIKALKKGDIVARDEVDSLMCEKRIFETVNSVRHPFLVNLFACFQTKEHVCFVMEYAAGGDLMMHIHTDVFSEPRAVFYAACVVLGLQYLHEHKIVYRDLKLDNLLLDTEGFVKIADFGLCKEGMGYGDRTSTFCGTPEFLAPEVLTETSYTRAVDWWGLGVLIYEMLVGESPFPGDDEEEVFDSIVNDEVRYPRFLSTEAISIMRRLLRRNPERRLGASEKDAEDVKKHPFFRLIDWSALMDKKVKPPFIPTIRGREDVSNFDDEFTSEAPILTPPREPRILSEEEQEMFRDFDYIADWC
How it was run: (§2)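 Kinase panel of 422 kinases screened by Eurofins KinaseProfiler at a single test-compound concentration of 10 µM.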

[11] = biological target: Ephrin type-B receptor 4 (Homo sapiens) (UniProt P54760); test: Inhibition of recombinant human EphB4 (561 to end residues) at 10 uM using poly (Glu, Tyr) 4:1 as substrate measured after 40 mins in presence of [gamma33P]ATP by scintillation counting method
Chain of Ephrin type-B receptor 4 (Homo sapiens) (P54760 whole entry): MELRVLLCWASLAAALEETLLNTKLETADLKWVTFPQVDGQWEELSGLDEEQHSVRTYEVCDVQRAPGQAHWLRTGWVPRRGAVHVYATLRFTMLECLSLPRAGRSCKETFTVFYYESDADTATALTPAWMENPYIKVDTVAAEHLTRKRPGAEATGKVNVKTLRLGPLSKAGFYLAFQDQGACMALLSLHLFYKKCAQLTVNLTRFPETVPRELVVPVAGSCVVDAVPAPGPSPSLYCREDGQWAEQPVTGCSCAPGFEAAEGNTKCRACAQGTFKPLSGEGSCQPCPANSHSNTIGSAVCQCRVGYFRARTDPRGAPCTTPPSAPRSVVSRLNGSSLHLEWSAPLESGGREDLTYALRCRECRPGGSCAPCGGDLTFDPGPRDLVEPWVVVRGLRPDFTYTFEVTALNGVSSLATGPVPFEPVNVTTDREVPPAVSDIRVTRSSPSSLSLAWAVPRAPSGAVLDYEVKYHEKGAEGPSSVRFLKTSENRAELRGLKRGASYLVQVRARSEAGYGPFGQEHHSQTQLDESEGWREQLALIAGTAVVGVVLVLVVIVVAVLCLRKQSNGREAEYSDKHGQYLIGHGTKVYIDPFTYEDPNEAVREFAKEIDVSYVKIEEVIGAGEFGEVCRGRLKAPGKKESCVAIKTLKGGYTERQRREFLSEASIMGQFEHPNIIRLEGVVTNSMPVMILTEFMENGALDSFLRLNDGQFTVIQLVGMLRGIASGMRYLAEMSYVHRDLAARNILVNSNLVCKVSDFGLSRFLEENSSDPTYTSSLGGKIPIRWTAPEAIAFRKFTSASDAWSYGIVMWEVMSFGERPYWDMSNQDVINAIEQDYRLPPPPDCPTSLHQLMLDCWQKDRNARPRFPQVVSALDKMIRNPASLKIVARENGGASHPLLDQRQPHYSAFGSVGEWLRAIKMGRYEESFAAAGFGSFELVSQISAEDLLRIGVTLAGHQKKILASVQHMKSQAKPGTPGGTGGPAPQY

[12] = biological target: Proto-oncogene tyrosine-protein kinase Src (Homo sapiens) (UniProt P12931); test: Inhibition of recombinant full-length human SRC at 10 uM using Cdc2 peptide as substrate measured after 40 mins in presence of [gamma33P]ATP by scintillation counting method
[13] = system: Calcium/calmodulin-dependent protein kinase kinase 2 (Homo sapiens), Q96RR4 [T85S]; test: Inhibition of recombinant full-length human CAMKk2 T85S mutant at 10 uM using calmodulin as substrate measured after 40 mins in presence of [gamma33P]ATP by scintillation counting method
[14] = biological target: Cyclin-dependent kinase-like 1 (Homo sapiens) (UniProt Q00532); test: Inhibition of recombinant human CDKL1 (1 to 303 residues) at 10 uM using RRRFRPASPLRGP as substrate measured after 120 mins in presence of [gamma33P]ATP by scintillation counting method
Chain of Cyclin-dependent kinase-like 1 (Homo sapiens) (Q00532 whole entry, the tested form may be a part): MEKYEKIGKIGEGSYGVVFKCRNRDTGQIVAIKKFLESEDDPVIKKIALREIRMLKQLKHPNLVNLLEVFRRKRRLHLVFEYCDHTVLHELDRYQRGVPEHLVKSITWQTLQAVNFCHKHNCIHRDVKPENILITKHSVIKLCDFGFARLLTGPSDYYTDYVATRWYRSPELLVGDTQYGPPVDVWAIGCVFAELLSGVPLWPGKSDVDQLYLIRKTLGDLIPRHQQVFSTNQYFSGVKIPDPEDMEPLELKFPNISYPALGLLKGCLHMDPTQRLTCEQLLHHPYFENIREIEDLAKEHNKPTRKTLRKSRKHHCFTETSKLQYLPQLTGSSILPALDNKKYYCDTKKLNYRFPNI

[15] = biological target: Bromodomain-containing protein 3 (Homo sapiens) (UniProt Q15059); test: Binding affinity to human partial length BRD3 bromodomain 2 (G306 to P416 residues) expressed in bacterial expression system at 1 uM by BROMOscan assay; how it was run: as §1
Chain of Bromodomain-containing protein 3 (Homo sapiens) (Q15059 2-726 limits assumed): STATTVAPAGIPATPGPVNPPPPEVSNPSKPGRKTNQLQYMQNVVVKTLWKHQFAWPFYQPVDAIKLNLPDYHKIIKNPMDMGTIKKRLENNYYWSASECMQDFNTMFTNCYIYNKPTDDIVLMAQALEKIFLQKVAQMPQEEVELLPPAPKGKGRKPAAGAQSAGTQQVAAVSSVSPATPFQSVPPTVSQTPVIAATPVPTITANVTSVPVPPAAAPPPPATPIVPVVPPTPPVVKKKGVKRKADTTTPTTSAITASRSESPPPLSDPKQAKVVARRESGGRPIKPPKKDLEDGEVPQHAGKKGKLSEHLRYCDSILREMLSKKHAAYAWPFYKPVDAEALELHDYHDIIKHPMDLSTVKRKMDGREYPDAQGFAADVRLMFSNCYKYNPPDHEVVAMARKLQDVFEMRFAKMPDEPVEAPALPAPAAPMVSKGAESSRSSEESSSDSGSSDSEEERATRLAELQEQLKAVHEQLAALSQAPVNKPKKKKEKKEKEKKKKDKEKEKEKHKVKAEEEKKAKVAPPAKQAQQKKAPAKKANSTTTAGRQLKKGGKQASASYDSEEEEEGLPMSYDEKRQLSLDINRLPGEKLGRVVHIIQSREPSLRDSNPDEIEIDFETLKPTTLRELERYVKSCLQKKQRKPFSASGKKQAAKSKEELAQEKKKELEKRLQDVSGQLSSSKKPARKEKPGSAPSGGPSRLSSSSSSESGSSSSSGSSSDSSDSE

[16] = system: CDK18/Cyclin Y (Homo sapiens), Q07002+Q8ND76 [T166M]; test: Inhibition of recombinant full length human cyclinY/CDK18 T166M mutant at 10 uM using YRRAAVPPSPSLS as substrate measured after 40 mins in presence of [gamma33P]ATP by scintillation counting method; type: protein-complex assay
[17] = biological target: Serine/threonine-protein kinase VRK1 (Homo sapiens) (UniProt Q99986); test: Inhibition of human VRK1 at 10 uM by radiometric method
Chain of Serine/threonine-protein kinase VRK1 (Homo sapiens) (Q99986 whole entry): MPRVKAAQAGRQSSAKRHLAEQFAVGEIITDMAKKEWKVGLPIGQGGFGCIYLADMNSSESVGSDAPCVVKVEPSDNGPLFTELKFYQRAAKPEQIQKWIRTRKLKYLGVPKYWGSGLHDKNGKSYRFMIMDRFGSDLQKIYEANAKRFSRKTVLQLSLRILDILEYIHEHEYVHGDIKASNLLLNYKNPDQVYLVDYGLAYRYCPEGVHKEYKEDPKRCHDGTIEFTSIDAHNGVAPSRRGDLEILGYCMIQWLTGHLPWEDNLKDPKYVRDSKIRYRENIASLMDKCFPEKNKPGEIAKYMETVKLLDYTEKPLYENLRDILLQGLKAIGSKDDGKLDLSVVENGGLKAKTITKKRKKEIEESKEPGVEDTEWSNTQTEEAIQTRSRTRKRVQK

[18] = biological target: Mitogen-activated protein kinase kinase kinase 3 (Homo sapiens) (UniProt Q99759); test: Inhibition of recombinant full-length human MEKK3 at 10 uM using myelin basic protein as substrate measured after 40 mins in presence of [gamma33P]ATP by scintillation counting method
[19] = biological target: Mitogen-activated protein kinase 13 (Homo sapiens) (UniProt O15264); test: Inhibition of recombinant full-length human SAPK4 at 10 uM using myelin basic protein as substrate measured after 40 mins in presence of [gamma33P]ATP by scintillation counting method
Chain of Mitogen-activated protein kinase 13 (Homo sapiens) (O15264 whole entry): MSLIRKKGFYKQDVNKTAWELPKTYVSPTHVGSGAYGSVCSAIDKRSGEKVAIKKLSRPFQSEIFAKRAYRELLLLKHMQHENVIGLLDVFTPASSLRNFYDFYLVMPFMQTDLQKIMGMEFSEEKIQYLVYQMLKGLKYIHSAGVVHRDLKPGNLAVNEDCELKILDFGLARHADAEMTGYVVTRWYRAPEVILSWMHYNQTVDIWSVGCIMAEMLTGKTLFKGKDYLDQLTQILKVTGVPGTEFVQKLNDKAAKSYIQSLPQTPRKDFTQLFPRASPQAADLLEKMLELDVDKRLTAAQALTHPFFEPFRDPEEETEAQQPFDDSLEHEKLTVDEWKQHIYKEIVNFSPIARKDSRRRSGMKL

[20] = biological target: Cyclin-dependent kinase-like 4 (Homo sapiens) (UniProt Q5MAI5); test: Inhibition of human CDKL4 at 10 uM by radiometric method; how it was run: as §2
[21] = biological target: Serine/threonine-protein kinase 33 (Homo sapiens) (UniProt Q9BYT3); test: Inhibition of recombinant full-length human STK33 at 10 uM using myelin basic protein as substrate measured after 40 mins in presence of [gamma33P]ATP by scintillation counting method
Chain of Serine/threonine-protein kinase 33 (Homo sapiens) (Q9BYT3 whole entry, looked up): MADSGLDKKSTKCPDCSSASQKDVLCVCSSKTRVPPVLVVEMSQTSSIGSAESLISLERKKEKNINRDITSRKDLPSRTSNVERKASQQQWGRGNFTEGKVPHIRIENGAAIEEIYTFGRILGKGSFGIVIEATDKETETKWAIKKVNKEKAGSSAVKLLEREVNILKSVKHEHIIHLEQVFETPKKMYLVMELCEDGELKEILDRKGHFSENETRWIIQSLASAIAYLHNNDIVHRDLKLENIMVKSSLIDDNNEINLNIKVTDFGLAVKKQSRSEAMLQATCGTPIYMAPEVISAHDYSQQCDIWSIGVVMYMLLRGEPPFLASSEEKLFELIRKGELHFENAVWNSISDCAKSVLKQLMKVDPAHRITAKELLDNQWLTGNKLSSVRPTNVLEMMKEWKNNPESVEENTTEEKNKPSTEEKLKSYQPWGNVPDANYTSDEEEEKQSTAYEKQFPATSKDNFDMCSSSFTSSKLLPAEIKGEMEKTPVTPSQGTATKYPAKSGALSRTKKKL

[22] = biological target: BMP-2-inducible protein kinase (Homo sapiens) (UniProt Q9NSY1); test: Inhibition of recombinant human BIKepsilon at 10 uM using peptide substrate measured after 120 mins in presence of [gamma33P]ATP by scintillation counting method
[23] = biological target: Serine-protein kinase ATM (Homo sapiens) (UniProt Q13315); test: Inhibition of recombinant full-length human ATM at 10 uM using GST-cMyc-p53 as substrate measured after 40 mins by ELISA
[24] = biological target: Vascular endothelial growth factor receptor 1 (Homo sapiens) (UniProt P17948); test: Inhibition of recombinant human Flt1 (783 to end residues) at 10 uM using KKKSPGEYVNIEFG as substrate measured after 40 mins in presence of [gamma33P]ATP by scintillation counting method
[25] = biological target: Dual specificity protein kinase CLK1 (Homo sapiens) (UniProt P49759); test: Inhibition of recombinant human CLK1 (130 to end residues) at 10 uM using ERMRPRKRQGSVRRRV as substrate measured after 40 mins in presence of [gamma33P]ATP by scintillation counting method

In the case of `CN1C[C@H](Nc2nc3cc[nH]c3c(=O)n2C)C[C@H](c2ccc3c(c2)OCCO3)C1`, the inhibition [1] is reported as “inactive”, the IC50 [2] is reported as 7 nM and the inhibition [3] is reported as “inactive”. The inhibition [4] was “inactive”, the logD [5] was 1.9 and the inhibition [6] was “inactive”. For the same compound, the inhibition [7] was “inactive”, the Activity [8] was “Active” and the inhibition [9] was “inactive”. The inhibition [10] was “inactive”, the inhibition [11] was “inactive” and the inhibition [12] was “inactive”. For the same compound, the inhibition [13] was “inactive”, the inhibition [14] was “inactive” and the Activity [15] was “inactive”. For the same compound, the inhibition [16] was “inactive”, the inhibition [17] was “inactive” and the inhibition [18] was “inactive”. For the same compound, the inhibition [19] was “inactive”, the inhibition [20] was “inactive” and the inhibition [21] was “inactive”. For the same compound, the inhibition [22] was “inactive”, the inhibition [23] was “inactive” and the inhibition [24] was “inactive”. The inhibition [25] was “inactive”.
